Experimental data gathered from unrelated publications.
Protocols differ between the studies behind these lines.
Target: Phosphatidylinositol 5-phosphate 4-kinase type-2 gamma (PIP4K2C, Homo sapiens, UniProt Q8TBX8)
Sequence (Q8TBX8 1-421, as in one of the studies): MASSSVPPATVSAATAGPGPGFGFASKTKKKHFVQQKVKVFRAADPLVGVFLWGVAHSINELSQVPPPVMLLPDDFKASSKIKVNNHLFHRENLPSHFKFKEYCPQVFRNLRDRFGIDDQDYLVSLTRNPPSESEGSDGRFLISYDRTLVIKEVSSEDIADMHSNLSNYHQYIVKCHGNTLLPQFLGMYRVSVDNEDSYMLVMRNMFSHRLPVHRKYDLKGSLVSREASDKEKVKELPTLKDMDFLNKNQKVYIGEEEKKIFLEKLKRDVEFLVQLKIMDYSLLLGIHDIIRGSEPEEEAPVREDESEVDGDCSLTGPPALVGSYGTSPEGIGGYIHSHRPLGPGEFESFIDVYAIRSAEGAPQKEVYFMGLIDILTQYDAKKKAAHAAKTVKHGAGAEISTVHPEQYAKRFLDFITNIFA

SMILES | test | conditions | remaining binding [%]
O=C(c1ccc(Nc2ncc(Cl)c(-c3ccc(Cl)s3)n2)cc1)N1CCC(N2CCCC2)CC1 | binding, competition with immobilised ligand | 1 µM | 5.9
NS(=O)(=O)c1cc(NC(=O)Cc2ccccc2)ccc1Oc1cccc(Cl)c1 | cell-free assay, competition with immobilised ligand | 1 µM | 100
C[C@@H](c1ccc(-n2cnc3c(N)ncnc32)cc1)N1CCc2nn(C)c(Cc3ccccc3)c2C1=O | binding, competition with immobilised ligand | 0.1 µM | 96
O=C(N1CCS(=O)(=O)CC1)N1C[C@H](c2ccc(OC(F)(F)F)cc2)C[C@H](c2nc(C3CC3)no2)C1 | cell-free assay, competition with immobilised ligand | 1 µM | 96
O=C(c1ccc(Nc2nccc(-c3cc4ccccc4s3)n2)cc1)N1CCC(N2CCCC2)CC1 | binding, competition with immobilised ligand | 1 µM | 1.4
O=C(Nc1c[nH]nc1C(=O)NC1CCNCC1)c1cc(F)cc(F)c1 | binding, competition with immobilised ligand | 1 µM | 76
Cn1cc(Cl)c2c(Oc3c(F)cc(Nc4cc(Cl)nc(N)n4)cc3F)ccnc21 | cell-free assay, competition with immobilised ligand | 0.1 µM | 96
CN(C)c1ncc(F)c(-c2cnn3ncccc23)n1 | binding | 1 µM | 95
CNC(=O)c1ccc(Nc2ncc(C(F)(F)F)c(NCc3nccnc3N(C)S(C)(=O)=O)n2)cc1 | cell-free assay, competition with immobilised ligand | 0.1 µM | 40
COc1ncc2cc3ccccc3nc2c1C#N | cell-free assay, competition with immobilised ligand | 5 µM | 100
C[C@H]1CCN(c2nccc(-c3cnn4ncccc34)n2)C1 | binding | 1 µM | 42
Cc1cc(C)c(-n2ccn3nc(-c4cccnc4)cc23)cc1NC(=O)c1cc(C#N)cc(S(F)(F)(F)(F)F)c1 | cell-free assay, competition with immobilised ligand | 0.1 µM | 89.9
CN(c1nccc(-c2cnn3ncccc23)n1)C1CC1 | binding | 1 µM | 100
O=C(c1ccc(Nc2ncc(Cl)c(-c3cc4ccccc4s3)n2)cc1)N1CCC(N2CCCC2)CC1 | binding, competition with immobilised ligand | 1 µM | 6.7
CC1CCCN1c1nccc(-c2cnn3ncccc23)n1 (stereo not shown) | binding | 1 µM | 100
CC(C)CC(=O)N1CCc2nc(-c3ccc(Br)cc3)nc(N(C)Cc3ccccc3)c2C1 | cell-free assay, competition with immobilised ligand | 0.1 µM | 96
F[C@@H]1CCN(c2nccc(-c3cnn4ncccc34)n2)C1 | binding | 1 µM | 100
Cc1nc(NC(=O)N2CCC[C@H]2C(N)=O)sc1-c1ccnc(C(C)(C)C(F)(F)F)c1 | binding, competition with immobilised ligand | 10 µM | 100
N[C@H]1CCN(c2nccc(-c3cnn4ncccc34)n2)C1 | binding | 1 µM | 81
CNC(=O)[C@@H]1CC[C@@H](n2c(-c3ccc4cnccc4c3)nc3ccc(C(=O)NCc4cccc(C(N)=O)c4)cc32)C1 | binding, competition with immobilised ligand | 1 µM | 91
COc1ccnn2ncc(-c3ccnc(N(C)C)n3)c12 | binding | 1 µM | 80
CCS(=O)(=O)c1cc2cc(C[C@@](O)(CC(C)(C)c3ccc(F)cc3C(N)=O)C(F)(F)F)[nH]c2cn1 | cell-free assay, competition with immobilised ligand | 1 µM | 100
